In PubChem BioAssay:
Calls of active or inactive are those of the source.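 Rule for the calls, unless noted: active = viability at or below 30% in both replicate assays; inconclusive = viability at or below 30% in just one of the two assays; inactive = the rest.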

Legend:
[1] = reduced viability of SK-BR-3 breast cancer cells – cell-based, 24 h, human, pilot screen (AID 572;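 active = viability at or below 10% of carrier control in both of two separate runs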;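 note: compound exposure lasted between 18 and 24 h rather than exactly 24 h; 100% = carrier-treated control wells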); conditions: SK-BR-3 viability, CellTiter-Glo luminescence, at 10 µM, stronger effect = lower value
[2] = HUVEC growth inhibition – cell-based, human, primary screen (AID 575); conditions: HUVEC proliferation, CellTiter-Glo luminescence, 72 h; at 10 µM; stronger effect = lower value;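 note: 100% = median of untreated cell wells with 0.1% DMSO on each plate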
Method in brief: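 Test system – primary HUVEC, no more than 12 passages · Dosing – one dose, 10 µM final, 0.1% DMSO · Times – 72 h treatment at 37 °C · Measured by – ATP-based CellTiter-Glo luminescent read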

[3] = H69AR cell proliferation blockers – human, duplicate replicates, primary screen (AID 580;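 active = viability at or under a set limit in both replicates, limit being median viability minus 3 SD, cut at about 48% in these data, passing the limit was not always enough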;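 note: 100% = mean luminescence of untreated wells and 0% = no signal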); conditions: H69AR lung tumor cells viability, ATP luminescence, 72 h; at 10 µM; stronger effect = lower value
[4] = MRP1 drug-resistance reversers in H69AR cells – cell-based, doxorubicin co-treatment, pilot screen (AID 601;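 active = viability loss from added drug above about 55%, and viability with drug at most 40%, in both replicates, limit read from the data, passing the limit was not always enough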); conditions: CellTiter-Glo, 72 h, at 10 µM; for differential viability (reversal): stronger effect = higher value
[5] = yeast transport mutant growth inhibition pilot in 384-well plates, post-Golgi transport modulator project (AID 636; in the data active = inhibition above about 31%); conditions: absorbance 615 nm, about 18 h, stronger effect = higher value
[6] = growth suppression of yeast trafficking mutant, preliminary HTS, modulators of trafficking downstream of Golgi apparatus project, 1536-format plate, OD 615 nm (AID 637; in the data active = inhibition above about 30%); conditions: yeast transport mutant growth, absorbance 615 nm, 18 h; stronger effect = higher value
[7] = H69AR cells + 2 uM doxorubicin, measured here: viability with 2 uM doxorubicin, stronger effect = lower value
[8] = H69AR cells, compound alone cytotoxicity

| Compound | viability [1] | viability [2] | viability [3] | differential viability (reversal) ([4]; H69AR cells + 2 uM doxorubicin) | viability [4, 7] [%] | viability [4, 8] [%] | inhibition [5] | inhibition [6] |
| --- | --- | --- | --- | --- | --- | --- | --- | --- |
| O=S(=O)(c1cccc2c(S(=O)(=O)N3CCCC3)cccc12)N1CCCC1 | 72% (inactive) | 107% (inactive) | 93.5% (inactive) | 5.26% (inactive) | 88.2 | 93.5 | -9.18% (inactive) | -0.55% (inactive) |
| CCn1c(=O)c2cc(S(=O)(=O)NCc3ccccc3)ccc2n(CC)c1=O | 93% (inactive) | 62.8% (inactive) | 19.4% (active) | -77.1% (inactive) | 96.5 | 19.4 | -1.3% (inactive) | 18.7% (inactive) |
| Cn1c(=O)[nH]c(=O)c2c1ncn2CCN1CCOCC1 | 96% (inactive) | 102% (inactive) | 99.1% (inactive) | 5.28% (inactive) | 93.8 | 99.1 | -2.6% (inactive) | -1.48% (inactive) |
| Cc1ccc(N2CCN(c3ccc(C)cc3)C(CC(=O)O)C2=O)cc1 (stereo not given) | 92% (inactive) | 98.2% (inactive) | 97.4% (inactive) | 4.25% (inactive) | 93.2 | 97.4 | -5.89% (inactive) | -3.23% (inactive) |
| Cc1nc2ncnn2c(N2CCC(C(=O)NCC3CCCO3)CC2)c1Cc1ccccc1 (stereo not given) | 136% (inactive) | 97.1% (inactive) | 89.5% (inactive) | -6.76% (inactive) | 96.3 | 89.5 | -3.7% (inactive) | -4.55% (inactive) |
| COc1cccc2sc(NC(=O)c3ccc(S(=O)(=O)N4CCOCC4)cc3)nc12 | 113% (inactive) | 85.5% (inactive) | 86.7% (inactive) | 16.8% (inactive) | 69.8 | 86.7 | -7.16% (inactive) | -8.18% (inactive) |
| C=CCn1cnc2c(c1=O)c1nc3ccccc3nc1n2-c1ccc(C)cc1 | 105% (inactive) | 97.2% (inactive) | 86.9% (inactive) | -6.75% (inactive) | 93.7 | 86.9 | -5.48% (inactive) | -1.61% (inactive) |
| N#Cc1c(NCc2ccccc2)ccnc1NCc1cccnc1 | 78% (inactive) | 59.2% (inactive) | 98.6% (inactive) | 4.3% (inactive) | 94.3 | 98.6 | -6.08% (inactive) | -0.55% (inactive) |
| O=C(c1ccccc1-c1nc(-c2ccccc2)no1)N1CCCC1 | 105% (inactive) | 120% (inactive) | 90.9% (inactive) | 9.27% (inactive) | 81.6 | 90.9 | -5.07% (inactive) | -3.23% (inactive) |
| CCCCCn1c(CN2CCN(c3cccc(Cl)c3)CC2)nc2c1c(=O)n(C)c(=O)n2C | 97% (inactive) | 69.2% (inactive) | 88% (inactive) | 38.5% (inactive) | 49.5 | 88 | 7.7% (inactive) | 11.6% (inactive) |
| c1ccc(-c2nc3cnccn3c2Nc2ccc3c(c2)OCCO3)cc1 | 96% (inactive) | 107% (inactive) | 91.5% (inactive) | 38.5% (inactive) | 52.9 | 91.5 | -5.47% (inactive) | -1.27% (inactive) |
| COc1ccccc1-n1nnnc1SCc1cc2c(cc1Br)OCO2 | 65% (inactive) | 86.1% (inactive) | 72.2% (inactive) | -4.98% (inactive) | 77.2 | 72.2 | -6.16% (inactive) | 4.18% (inactive) |
| Cn1c(=O)c2c(nc(CN3CCCCC3)n2CCCc2ccccc2)n(C)c1=O | 122% (inactive) | 103% (inactive) | 81.7% (inactive) | 0.72% (inactive) | 81 | 81.7 | -1.3% (inactive) | 6.23% (inactive) |
| COC(=O)c1nnn(-c2ccccc2)c1N | 103% (inactive) | 100% (inactive) | 103% (inactive) | -1.73% (inactive) | 105 | 103 | -1.82% (inactive) | 3.61% (inactive) |
| O=C1NC(=O)C(CC(=O)N(c2ccccc2)C2(C(=O)NC3CCCC3)CCCCC2)N1 (stereo not given) | 99% (inactive) | 100% (inactive) | 97.2% (inactive) | 8.26% (inactive) | 88.9 | 97.2 | -8.36% (inactive) | 4.36% (inactive) |
| CCN(CC)S(=O)(=O)c1cccc(-c2nnc(SCCOc3ccccc3C)o2)c1 | 75% (inactive) | 89% (inactive) | 87.9% (inactive) | 18.7% (inactive) | 69.3 | 87.9 | -2.6% (inactive) | 8.36% (inactive) |
| COc1cc2c3c(c1)/C(=C1/SC(NC(C)=O)=NC1=O)C(=O)N3C(C)(C)C=C2C | 91% (inactive) | 54.8% (inactive) | 72.2% (inactive) | -7.9% (inactive) | 80.2 | 72.2 | -10% (inactive) | -1.77% (inactive) |
| Cc1ccc(S(=O)(=O)N2CCN(S(=O)(=O)N(C)C)CC2)cc1 | 123% (inactive) | 107% (inactive) | 103% (inactive) | 8.38% (inactive) | 94.7 | 103 | -3.15% (inactive) | -4.68% (inactive) |
| CN1CCc2c(sc3c2c(=O)n(-c2cccc(Cl)c2)c2nncn32)C1 | 102% (inactive) | 84.5% (inactive) | 95.8% (inactive) | -13.3% (inactive) | 109 | 95.8 | -2.6% (inactive) | -5.41% (inactive) |
| Cn1c(CN2CCCCC2)nc2cc(NC(=O)c3ccccc3)ccc21 | 54% (inactive) | 102% (inactive) | 88.5% (inactive) | -5.74% (inactive) | 94.2 | 88.5 | -7.53% (inactive) | -3.09% (inactive) |
| CN(C)C(=O)COc1ccc2cc(-c3ccccc3)c(=O)oc2c1 | 93% (inactive) | 98.1% (inactive) | 90.7% (inactive) | -2.2% (inactive) | 92.9 | 90.7 | -7.12% (inactive) | -4.18% (inactive) |
| Cc1ccc(S(=O)(=O)NCC(=O)OCC(=O)Nc2ncc(Cl)cc2Cl)cc1 | 82% (inactive) | 91.2% (inactive) | 99.6% (inactive) | -16.6% (inactive) | 116 | 99.6 | -5.21% (inactive) | 1.45% (inactive) |
| CCCN1CCN(C(=O)Cn2cccc2C(=O)c2ccccc2)CC1 | 84% (inactive) | 99.9% (inactive) | 100% (inactive) | 17.8% (inactive) | 82.2 | 100 | -2.27% (inactive) | 1.27% (inactive) |
| Cc1nc2nc(-c3cccnc3)nn2c(C)c1Cl | 109% (inactive) | 87.4% (inactive) | 102% (inactive) | 12.9% (inactive) | 89.2 | 102 | -3.78% (inactive) | -3.27% (inactive) |
| Cc1ccc(S(=O)(=O)N2CCN(C(=O)CSC3CCCC3)CC2)c(C)c1 | 74% (inactive) | 87.4% (inactive) | 81.6% (inactive) | -7.29% (inactive) | 88.8 | 81.6 | -9.59% (inactive) | -5.32% (inactive) |
